According to ChEMBL document CHEMBL4414574, “Structure-Based Discovery and Development of a Series of Potent and Selective Bromodomain and Extra-Terminal Protein Inhibitors” (J Med Chem, 2019):
Activity calls are given as the source filed them. No cut-off for these calls is given here.

Key:
MV4-11 [1] = assay: Induction of apoptosis in human MV4-11 cells assessed as reduction in BCL-2 mRNA expression after 24 hrs by real time qPCR analysis; assay type: functional, cell-based
MV4-11 [2] = assay: Induction of apoptosis in human MV4-11 cells assessed as increase in cleaved caspase-8 level after 24 hrs by Western blot analysis; assay type: functional, cell-based
Outline: (§1)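 MV4-11 cells exposed to test agent at the indicated doses for 24 h. Lysates immunoblotted for full-length and cleaved caspase-3, -7, -8 and -9, with GAPDH as the loading reference.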

[3] = biological target: Insulin-like growth factor 1 receptor (Homo sapiens) (UniProt P08069); assay: Inhibition of IGF1R (unknown origin) at 10 uM using poly (Glu, Tyr) 4:1 as substrate after 60 mins by ELISA
[4] = Half life in ICR mouse at 10 mg/kg, po administered via gavage measured after 0.25 to 24 hrs by UPLC/MS analysis; assay type: ADME, organism-based; conditions: in vivo
Outline: (§2)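 Male ICR mice dosed orally in 1% DMSO/0.5% HPMC vehicle; plasma or brain drug levels used to derive Tmax, Cmax, AUC0-t, AUC0-inf and T1/2.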

[5] = Tmax in rat brain at 50 mg/kg, po; assay type: ADME, organism-based
Outline: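 Rats dosed orally at 50 mg/kg in 1% DMSO/0.5% HPMC; drug measured in plasma and brain.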

[6] = biological target: T1, Bromodomain-containing protein 4 (Homo sapiens, UniProt O60885); assay: Inhibition of BRD4 in human MV4-11 cells assessed as reduction in BCL2 phosphorylation at Thr56 residues after 24 hrs by Western blot analysis; assay type: cell-based
Outline: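 MV4-11 cells exposed to graded doses for 24 h; lysates immunoblotted for phospho-BCL2, with GAPDH as loading control.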

[7] = Cmax in ICR mouse at 10 mg/kg, po administered via gavage measured after 0.25 to 24 hrs by UPLC/MS analysis; assay type: ADME, organism-based; set-up: dose 10 mg/kg, route oral; conditions: in vivo; outline: as §2
[8] = Half life in ICR mouse plasma at 100 mg/kg, po administered via gavage measured after 0.25 to 24 hrs by UPLC/MS analysis; assay type: ADME, organism-based; outline: as §2
Cytochrome P450 2D6 = Cytochrome P450 2D6 (Homo sapiens, UniProt P10635); assay: Time-dependent inhibition of CYP2D6 in human liver microsomes at 10 uM using dextromethorphan as substrate preincubated up to 30 mins followed by NADPH generating system addition and measured after 10 mins; assay type: ADME
Outline: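 Human liver microsomes 0.2 mg/mL, 100 mM phosphate pH 7.4, 10 μM test compound, preincubated 0, 5, 10 and 30 min at 37 °C; then NADPH plus probe cocktail (5 μM midazolam, 50 μM testosterone, 5 μM dextromethorphan, 10 μM diclofenac, 50 μM phenacetin, 50 μM S-(+)-mephenytoin) added; 10 min reaction; kobs in units of 10^-4/min.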

MV4-11 [9] = assay: Induction of apoptosis in human MV4-11 cells assessed as reduction in BCL-xL level after 24 hrs by Western blot analysis; assay type: functional, cell-based
Outline: (§3)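 MV4-11 cells exposed to compound at the indicated doses for 24 h; lysates probed by Western blotting for the target protein, with GAPDH as loading control.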

MV4-11 [10] = assay: Induction of apoptosis in human MV4-11 cells assessed as increase in cleaved caspase-9 level after 24 hrs by Western blot analysis; assay type: functional, cell-based; outline: as §1
[11] = AUC (0 to t) in ICR mouse brain at 50 mg/kg, po administered via gavage measured after 0.25 to 24 hrs by UPLC/MS analysis; assay type: ADME, organism-based; set-up: time lower 0.25 hr, dose 50 mg/kg, time upper 24 hr, route oral
Outline: (§4)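 Male ICR mice were dosed orally in 1% DMSO/0.5% HPMC vehicle. Plasma (and brain, where stated) concentrations gave Tmax, Cmax, T1/2, AUC0-t and AUC0-inf.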

NCI-H522 = assay: Antiproliferative activity against human NCI-H522 cells after 72 hrs by CCK8 or SRB assay; assay type: functional, cell-based
[12] = Tmax in rat plasma at 10 mg/kg, po; assay type: ADME, organism-based
Outline: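 Oral dosing in 1% DMSO/0.5% HPMC vehicle (dog 3 mg/kg; rat 10 mg/kg); plasma drug levels measured.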

MDA-MB-436 = assay: Antiproliferative activity against human MDA-MB-436 cells after 72 hrs by CCK8 or SRB assay; assay type: functional, cell-based
[13] = biological target: Histone acetyltransferase p300 (Homo sapiens) (UniProt Q09472); assay: Inhibition of EP300 (unknown origin) at 1 uM
Outline: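 Bromodomain binding panel (32 bromodomains) screened at 1 μM; primary binding read-out reported as percent of control, lower values meaning stronger binding.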

[14] = biological target: T1, Bromodomain-containing protein 4; assay: Inhibition of BRD4 bromodomain 2 (unknown origin)
MV4-11 [15] = assay: Induction of apoptosis in human MV4-11 cells assessed as reduction in PUMA level after 24 hrs by Western blot analysis; assay type: functional, cell-based; outline: as §3
[16] = biological target: Bromodomain adjacent to zinc finger domain protein 2A (Homo sapiens) (UniProt Q9UIF9); assay: Binding affinity to human partial length BAZ2A (M1792 to L1905 residues) expressed in Escherichia coli BL21 cells assessed as residual binding level at 1 uM measured after 1 hr by quantitative PCR based BROMOscan assay relative to control
Outline: (§5)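 A BROMOScan competition-binding panel of 32 bromodomains was run at a single 1 μM compound concentration. Results are primary-screen 'Percent Control', where lower values indicate stronger binding.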

MV4-11 [17] = assay: Induction of apoptosis in human MV4-11 cells assessed as reduction in BCL-2 level after 24 hrs by Western blot analysis; assay type: functional, cell-based; outline: as §3
MM1.S = assay: Antiproliferative activity against human MM1S cells after 72 hrs by CCK8 or SRB assay; assay type: functional, cell-based
Outline: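 IC50 against MM.1S cell proliferation was taken as the mean of three independent experiments, each run in triplicate, reported with SEM.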

MV4-11 [18] = assay: Induction of apoptosis in human MV4-11 cells assessed as increase in cleaved caspase-3 level after 24 hrs by Western blot analysis; assay type: functional, cell-based; outline: as §3
[19] = Half life in dog plasma at 3 mg/kg, po; assay type: ADME, organism-based, Canis lupus familiaris
[20] = Cmax in ICR mouse plasma at 50 mg/kg, po administered via gavage measured after 0.25 to 24 hrs by UPLC/MS analysis; assay type: ADME, organism-based; set-up: dose 50 mg/kg, route oral; outline: as §2
[21] = biological target: Bromodomain-containing protein 3 (Homo sapiens) (UniProt Q15059); assay: Binding affinity to human partial length BRD3 bromodomain 2 (G306 to P416 residues) expressed in Escherichia coli BL21 cells assessed as residual binding level at 1 uM measured after 1 hr by quantitative PCR based BROMOscan assay relative to control; outline: as §5
[22] = biological target: Nucleosome-remodeling factor subunit BPTF (Homo sapiens) (UniProt Q12830); assay: Binding affinity to human partial length FALZ (S2791 to H2911 residues) expressed in Escherichia coli BL21 cells assessed as residual binding level at 1 uM measured after 1 hr by quantitative PCR based BROMOscan assay relative to control; outline: as §5
RKO = assay: Induction of cell cycle arrest in human RKO cells assessed as increase in accumulation at G1 phase at 100 nM after 24 hrs by propidium iodide staining based flow cytometric analysis; assay type: functional
[23] = AUC (0 to infinity) in ICR mouse at 10 mg/kg, po administered via gavage measured after 0.25 to 24 hrs by UPLC/MS analysis; assay type: ADME, organism-based; set-up: dose 10 mg/kg, route oral, time infinity; conditions: in vivo; outline: as §4
[24] = Drug uptake in plasma of Balb/c nude mouse xenografted with human MV4-11 cells at 10 to 50 mg/kg, po measured after 1 to 8 hrs; assay type: ADME, organism-based; conditions: in vivo
Outline: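 MV4-11 xenografts in BALB/c nude mice given oral compound; drug concentrations in plasma and tumor tissue measured at 1 h and 8 h after dosing.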

Chain of Bromodomain adjacent to zinc finger domain protein 2A (Homo sapiens) (Q9UIF9 whole entry, the tested form may be a part): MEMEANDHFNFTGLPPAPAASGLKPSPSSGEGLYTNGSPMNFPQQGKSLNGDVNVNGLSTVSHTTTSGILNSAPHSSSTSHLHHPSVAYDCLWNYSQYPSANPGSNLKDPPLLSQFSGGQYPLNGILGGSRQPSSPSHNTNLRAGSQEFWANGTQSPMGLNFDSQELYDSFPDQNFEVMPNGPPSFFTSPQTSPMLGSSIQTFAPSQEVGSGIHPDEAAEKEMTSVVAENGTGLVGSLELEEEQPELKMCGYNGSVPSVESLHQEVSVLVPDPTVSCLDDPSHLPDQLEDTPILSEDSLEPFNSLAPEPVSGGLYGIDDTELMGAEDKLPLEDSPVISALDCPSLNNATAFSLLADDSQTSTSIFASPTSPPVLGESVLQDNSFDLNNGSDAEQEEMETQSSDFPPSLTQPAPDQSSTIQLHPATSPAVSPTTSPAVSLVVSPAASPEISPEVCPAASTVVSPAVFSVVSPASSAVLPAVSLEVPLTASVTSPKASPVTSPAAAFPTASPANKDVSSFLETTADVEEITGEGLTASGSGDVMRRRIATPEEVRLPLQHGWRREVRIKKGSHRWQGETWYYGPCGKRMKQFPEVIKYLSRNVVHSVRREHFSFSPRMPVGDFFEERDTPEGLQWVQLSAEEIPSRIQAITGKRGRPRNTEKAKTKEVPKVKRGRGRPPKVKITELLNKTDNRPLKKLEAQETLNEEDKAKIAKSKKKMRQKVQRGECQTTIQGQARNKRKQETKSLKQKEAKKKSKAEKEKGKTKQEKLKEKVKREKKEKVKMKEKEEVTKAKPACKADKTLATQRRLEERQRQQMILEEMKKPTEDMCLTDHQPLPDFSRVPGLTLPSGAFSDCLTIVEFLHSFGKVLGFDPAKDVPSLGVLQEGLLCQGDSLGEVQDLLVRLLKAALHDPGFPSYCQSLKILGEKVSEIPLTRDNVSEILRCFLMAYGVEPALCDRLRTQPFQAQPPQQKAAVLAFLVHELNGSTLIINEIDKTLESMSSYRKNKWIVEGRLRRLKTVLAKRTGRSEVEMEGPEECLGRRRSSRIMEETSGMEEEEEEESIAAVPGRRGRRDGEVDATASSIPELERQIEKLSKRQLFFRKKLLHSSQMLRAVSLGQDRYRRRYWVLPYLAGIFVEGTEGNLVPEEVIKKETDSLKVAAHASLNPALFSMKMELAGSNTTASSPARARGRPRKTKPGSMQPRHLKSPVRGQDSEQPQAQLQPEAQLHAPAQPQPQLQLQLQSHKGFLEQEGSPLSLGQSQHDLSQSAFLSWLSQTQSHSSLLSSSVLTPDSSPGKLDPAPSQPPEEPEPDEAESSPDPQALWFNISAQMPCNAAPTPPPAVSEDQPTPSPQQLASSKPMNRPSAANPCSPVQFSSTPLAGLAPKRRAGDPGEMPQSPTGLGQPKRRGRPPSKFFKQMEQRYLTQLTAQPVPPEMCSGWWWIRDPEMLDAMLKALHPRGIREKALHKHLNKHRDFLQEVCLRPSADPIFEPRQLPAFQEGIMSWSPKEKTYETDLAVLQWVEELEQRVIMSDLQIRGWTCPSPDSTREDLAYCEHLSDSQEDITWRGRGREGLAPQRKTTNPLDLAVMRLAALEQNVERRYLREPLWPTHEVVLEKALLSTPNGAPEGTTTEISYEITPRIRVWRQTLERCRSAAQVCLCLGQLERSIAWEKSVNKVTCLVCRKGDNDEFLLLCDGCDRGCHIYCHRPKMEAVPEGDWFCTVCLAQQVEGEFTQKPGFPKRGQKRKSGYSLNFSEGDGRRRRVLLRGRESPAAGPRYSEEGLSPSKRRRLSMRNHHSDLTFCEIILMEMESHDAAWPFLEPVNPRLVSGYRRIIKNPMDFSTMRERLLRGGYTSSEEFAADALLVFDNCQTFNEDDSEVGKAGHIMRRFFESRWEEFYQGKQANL
Chain of Cytochrome P450 2D6 (P10635 whole entry): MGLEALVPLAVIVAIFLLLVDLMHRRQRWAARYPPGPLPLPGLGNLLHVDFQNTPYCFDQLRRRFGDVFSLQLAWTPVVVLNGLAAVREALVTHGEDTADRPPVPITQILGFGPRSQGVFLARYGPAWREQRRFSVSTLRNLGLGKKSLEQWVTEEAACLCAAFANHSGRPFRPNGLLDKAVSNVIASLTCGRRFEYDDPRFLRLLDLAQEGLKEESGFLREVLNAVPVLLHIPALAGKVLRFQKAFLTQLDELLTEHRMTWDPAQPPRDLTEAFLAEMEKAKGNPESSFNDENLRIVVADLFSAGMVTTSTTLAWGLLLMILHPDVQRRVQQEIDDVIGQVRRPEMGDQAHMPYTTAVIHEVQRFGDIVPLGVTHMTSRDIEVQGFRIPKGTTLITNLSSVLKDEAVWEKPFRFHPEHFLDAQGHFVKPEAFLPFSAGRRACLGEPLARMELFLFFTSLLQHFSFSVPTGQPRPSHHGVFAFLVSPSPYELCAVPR
Chain of Insulin-like growth factor 1 receptor (Homo sapiens) (P08069 31-736 limits assumed): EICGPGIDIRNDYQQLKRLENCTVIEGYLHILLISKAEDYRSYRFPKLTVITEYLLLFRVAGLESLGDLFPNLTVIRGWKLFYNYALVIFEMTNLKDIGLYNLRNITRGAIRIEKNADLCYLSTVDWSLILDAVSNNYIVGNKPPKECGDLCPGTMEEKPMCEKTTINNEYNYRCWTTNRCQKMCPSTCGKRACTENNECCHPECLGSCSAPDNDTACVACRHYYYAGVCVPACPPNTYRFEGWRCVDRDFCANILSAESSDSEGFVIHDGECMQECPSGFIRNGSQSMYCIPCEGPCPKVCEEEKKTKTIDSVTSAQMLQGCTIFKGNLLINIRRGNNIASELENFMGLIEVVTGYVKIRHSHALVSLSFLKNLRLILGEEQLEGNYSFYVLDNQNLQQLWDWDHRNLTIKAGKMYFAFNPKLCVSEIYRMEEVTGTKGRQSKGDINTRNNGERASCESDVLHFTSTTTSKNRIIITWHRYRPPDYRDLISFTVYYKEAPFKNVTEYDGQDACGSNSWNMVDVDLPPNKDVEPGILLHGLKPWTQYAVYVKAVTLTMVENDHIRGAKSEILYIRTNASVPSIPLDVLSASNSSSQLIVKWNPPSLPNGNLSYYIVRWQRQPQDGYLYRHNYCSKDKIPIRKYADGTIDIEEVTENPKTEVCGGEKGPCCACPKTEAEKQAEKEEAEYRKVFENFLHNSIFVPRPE
Chain of Insulin-like growth factor 1 receptor (Homo sapiens) (P08069 741-1367 limits assumed): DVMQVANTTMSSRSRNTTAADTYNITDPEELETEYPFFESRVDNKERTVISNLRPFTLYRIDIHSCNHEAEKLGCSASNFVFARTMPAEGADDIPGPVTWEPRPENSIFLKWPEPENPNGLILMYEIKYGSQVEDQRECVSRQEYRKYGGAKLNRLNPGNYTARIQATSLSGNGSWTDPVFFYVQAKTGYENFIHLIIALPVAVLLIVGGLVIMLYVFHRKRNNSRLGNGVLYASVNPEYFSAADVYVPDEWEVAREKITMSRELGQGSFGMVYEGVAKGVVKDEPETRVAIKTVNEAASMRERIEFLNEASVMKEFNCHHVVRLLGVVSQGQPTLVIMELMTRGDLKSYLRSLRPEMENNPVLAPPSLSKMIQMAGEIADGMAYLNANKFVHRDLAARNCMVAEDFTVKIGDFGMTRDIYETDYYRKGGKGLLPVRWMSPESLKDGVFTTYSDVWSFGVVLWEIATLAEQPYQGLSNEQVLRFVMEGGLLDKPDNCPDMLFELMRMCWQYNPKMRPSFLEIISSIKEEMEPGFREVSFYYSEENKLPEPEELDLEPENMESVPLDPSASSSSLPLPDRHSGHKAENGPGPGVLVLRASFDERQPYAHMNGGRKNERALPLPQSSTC
Chain of Bromodomain-containing protein 3 (Homo sapiens) (Q15059 2-726 limits assumed): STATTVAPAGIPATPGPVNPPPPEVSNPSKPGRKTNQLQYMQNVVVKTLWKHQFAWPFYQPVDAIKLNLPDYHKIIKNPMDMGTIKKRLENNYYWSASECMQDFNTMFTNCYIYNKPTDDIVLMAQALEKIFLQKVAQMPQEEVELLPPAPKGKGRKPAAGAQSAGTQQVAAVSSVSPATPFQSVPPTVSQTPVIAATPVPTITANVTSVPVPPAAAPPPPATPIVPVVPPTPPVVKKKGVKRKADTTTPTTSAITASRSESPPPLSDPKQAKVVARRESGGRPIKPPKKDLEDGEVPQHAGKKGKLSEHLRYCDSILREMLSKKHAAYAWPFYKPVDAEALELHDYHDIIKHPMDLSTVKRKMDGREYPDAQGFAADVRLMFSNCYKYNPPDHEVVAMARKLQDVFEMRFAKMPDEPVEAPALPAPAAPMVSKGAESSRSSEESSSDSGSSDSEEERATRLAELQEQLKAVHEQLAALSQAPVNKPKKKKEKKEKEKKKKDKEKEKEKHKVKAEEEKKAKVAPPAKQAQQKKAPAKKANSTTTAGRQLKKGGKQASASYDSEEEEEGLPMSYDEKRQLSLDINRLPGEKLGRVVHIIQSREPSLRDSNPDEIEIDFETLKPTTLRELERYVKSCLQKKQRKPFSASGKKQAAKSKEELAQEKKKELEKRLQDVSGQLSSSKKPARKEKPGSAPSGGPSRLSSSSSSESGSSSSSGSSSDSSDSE

With `Cc1ccc(-n2nc(C(=O)N3C[C@@H](C)N[C@@H](C)C3)nc2-c2ccc3c(c2)N(C2CCCC2)[C@H](C)C(=O)N3C)cc1` the Activity (MV4-11 [1]) was “Active”, the Activity (MV4-11 [2]) was “Dose-dependent effect” and the inhibition [3] was “Active”. For the same molecule, the half-life [4] was 2.1 h, the Tmax [5] was 0.9 h and the inhibition [6] was “Dose-dependent effect”. The Cmax [7] was 1900 ng/mL, the half-life [8] was 4.4 h and the TDI (Cytochrome P450 2D6) was “Not Active”. For the same molecule, the Activity (MV4-11 [9]) was “Dose-dependent effect”, the Activity (MV4-11 [10]) was “Dose-dependent effect” and the AUC(0-t) [11] was 2320 ng·h/mL. For the same molecule, the Activity (NCI-H522) was “Active”, the Tmax [12] was 2.3 h and the Activity (MDA-MB-436) was “Active”. For the same molecule, the inhibition [13] was “inactive”, the inhibition [14] was “Active” and the Activity (MV4-11 [15]) was “Dose-dependent effect”. For the same molecule, the Activity [16] was 70 to 100%, the Activity (MV4-11 [17]) was “Dose-dependent effect” and the IC50 (MM1.S) was 2.3 nM. For the same molecule, the Activity (MV4-11 [18]) was “Dose-dependent effect”, the half-life [19] was 6.6 h and the Cmax [20] was 4020 ng/mL. For the same molecule, the Activity [21] was less than 5%, the Activity [22] was 70 to 100% and the Activity (RKO) was “Active”. The AUC(0-inf) [23] was 7390 ng·h/mL and the Drug uptake [24] was “Active”.
